Measured values published in ChEMBL document CHEMBL2202995, “Synthesis and SAR study of 4,5-diaryl-1H-imidazole-2(3H)-thione derivatives, as potent 15-lipoxygenase inhibitors” (Bioorg Med Chem, 2012).

Legend:
[1] = system: Radical scavenging activity; assay: Antioxidant activity of compound assessed as DPPH radical scavenging activity by colorimetric method; assay type: functional
Summary of the method: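 DPPH colorimetric scavenging assay: DPPH solution mixed with an equal volume of compound dissolved in ethanol, several dilutions tested, ethanol as control. After 30 min at room temperature, absorbance read at 517 nm. IC50 obtained by regression analysis of the mean values.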

[2] = Inhibition of soybean 15-LOX assessed as peroxide level by DMAB-MBTH method; set-up: species or system Glycine max
Summary of the method: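 Soybean lipoxygenase (SLO, 40,000 units/mL, 25 µL) and compound in ethanol preincubated 5 min at room temperature in 50 mM phosphate buffer pH 7.0; ethanol-only control. Reaction started with linoleic acid substrate in ethanol/100 mM KOH. After 7 min, 50 mM DMAB in 100 mM phosphate pH 7.0 was added, then MBTH/hemoglobin in phosphate pH 5.0, as colorimetric peroxide read-out.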

## Fc1ccc(-c2[nH]c(=S)[nH]c2-c2ccc(F)cc2)cc1
[1]
  IC50: 143 µM
[2]
  IC50: 23.4 µM

## S=c1[nH]c(-c2ccccc2)c(-c2ccccc2)[nH]1
[1]
  IC50: 49.2 µM
[2]
  IC50: 15.2 µM

## CSc1ccc(-c2[nH]c(=S)[nH]c2-c2ccc(Cl)cc2)cc1
[1]
  IC50: 21.2 µM
[2]
  IC50: 19.7 µM

## S=c1[nH]c(-c2ccc(Cl)cc2)c(-c2ccc(Cl)cc2)[nH]1
[1]
  IC50: 107 µM
[2]
  IC50: 62 µM

## COc1ccc(-c2[nH]c(=S)[nH]c2-c2ccc(N(C)C)cc2)cc1
[1]
  IC50: 15.2 µM
[2]
  IC50: 9.4 µM

## CSc1ccc(-c2[nH]c(=S)[nH]c2-c2ccccc2)cc1
[1]
  IC50: 90 µM
[2]
  IC50: 5.7 µM

## Cc1nc(N2CCN(C)CC2)nc2c1Nc1ccccc1S2
[2]
  IC50: 34.2 µM

## S=c1[nH]c(-c2ccccc2)c(-c2ccc(Cl)cc2)[nH]1
[1]
  IC50: 30.3 µM
[2]
  IC50: 24.9 µM

## CN(C)c1ccc(-c2[nH]c(=S)[nH]c2-c2ccc(Cl)cc2)cc1
[1]
  IC50: 15.9 µM
[2]
  IC50: 22.3 µM

## COc1ccc(-c2[nH]c(=S)[nH]c2-c2ccc(F)cc2)cc1
[1]
  IC50: 57.2 µM
[2]
  IC50: 11 µM

## COc1ccc(-c2nc(S)[nH]c2-c2ccc(OC)cc2)cc1
[1]
  IC50: 15.5 µM
[2]
  IC50: 14.7 µM

## COc1ccc(-c2[nH]c(=S)[nH]c2-c2ccccc2)cc1
[1]
  IC50: 87.4 µM
[2]
  IC50: 13.7 µM

## COc1ccc(-c2[nH]c(=S)[nH]c2-c2ccc(Cl)cc2)cc1
[1]
  IC50: 14 µM
[2]
  IC50: 4.7 µM

## CC(Cc1ccc(O)c(O)c1)C(C)Cc1ccc(O)c(O)c1 (stereo not given) [NORDIHYDROGUAIARETIC ACID]
[1]
  IC50: 6.2 µM

## CSc1ccc(-c2[nH]c(=S)[nH]c2-c2ccc(F)cc2)cc1
[1]
  IC50: 49 µM
[2]
  IC50: 136 µM

## COc1ccc(-c2nc(SC)[nH]c2-c2ccc(Cl)cc2)cc1
[1]
  IC50: > 250 µM
[2]
  IC50: > 250 µM
